The source of these data is PubChem BioAssay AID624316 (Broad Institute, 2012).

As usually defined, the AC50 is the concentration giving half of the maximal activity seen.

Structures are written as SMILES. Values joined by “and” are separate entries in the source; they are usually repeats but may differ in a detail not shown here. Equal values may be shown once. Active and inactive are the calls of the source.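 Rule for the calls: active = compounds lowering reporter light with a fitted AC50 at or below twice their top valid dose; inconclusive = flat partial inhibition or an unreliable curve fit; inactive = the rest.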

The assay relates to SK-MEL-5 TRPM1 promoter luciferase reporter, 24 h. Briefly: TRPM1 promoter luciferase signal reduction, dose response, MITF inhibitor project, cell-based, SK-MEL-5, dry powder samples, set 4 (AID 624316). The essentials:
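incubation = compound added 24 h post-plating, 24 h exposure at 37 °C | test system = SK-MEL-5 melanoma line stably carrying TRPM1 promoter–luciferase reporter | medium = phenol-red-free DMEM, 10% FBS | dosing = compounds pinned into wells as DMSO solutions | technique = luciferase luminescence with SteadyGlo, 5 min room temperature | benchmarks = parthenolide as positive control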
Turning to `CC(=O)NC1=C(c2ccccc2)C(=O)c2ccccc2C1=O`, the AC50 is 5.51 µM.
Then `NC1=CC(=O)c2ccccc2C1=O`, with 1.41 µM.
As to `O=C1C=C(Nc2ccccc2)C(=O)c2ccccc21`, the AC50 is 4.07 µM.
With `COc1ccc(C2=C(NC(C)=O)C(=O)c3ccccc3C2=O)cc1`, the AC50 was 5.44 µM.
With `COc1cccc(-c2cc(C(=O)NC3=C(Cl)C(=O)c4ccccc4C3=O)ccc2OC)c1`, the AC50 was 3.3 µM.
Then `COc1ccc(C(=O)NC2=C(c3ccc(OC)cc3)C(=O)c3ccccc3C2=O)cc1`, with 8.59 µM.
With `C=CCNC1=C(N2CCN(C)CC2)C(=O)c2ccccc2C1=O` the figure was 3.74 µM; with `C=CCNC1=C(NS(=O)(=O)c2cccs2)C(=O)c2ccccc2C1=O`, 12 µM; with `O=C(NC1=C(N2CCSCC2)C(=O)c2ccccc2C1=O)c1ccccc1`, 3.61 µM.
With `C=CCNC1=C(N2CCSCC2)C(=O)c2ccccc2C1=O` the figure was 2.81 µM; with `COc1ccc(C2=C(NC(=O)c3ccccc3OC)C(=O)c3ccccc3C2=O)cc1`, 15.7 µM; with `CC(=O)NC1=C(c2cccc(Cl)c2)C(=O)c2ccccc2C1=O`, 3.93 µM.
In the case of `CC(=O)N(C)C1=C(N2CCOCC2)C(=O)c2ccccc2C1=O`, the AC50 was 1.89 µM.
With `Cc1nc2ccccc2n1/N=C/c1ccc([N+](=O)[O-])s1` the figure was 1.86 µM; with `O=C(NC1=C(c2ccc(OC(F)(F)F)cc2)C(=O)c2ccccc2C1=O)c1ccccc1`, 32 µM; with `O=C1C(Nc2ccccc2)=C(N2CCCCC2)C(=O)c2ccccc21`, 2.78 µM.
With `C=CCNC1=C(N2CCOCC2)C(=O)c2ccccc2C1=O` the figure was 1.54 µM; with `COC1=C(NS(=O)(=O)c2ccccc2)C(=O)c2ccccc2C1=O`, 6.65 µM.
As to `O=C(NC1=C(c2ccccc2)C(=O)c2ccccc2C1=O)c1ccccc1`, the AC50 was 6.77 µM.
For the compound `O=C1C(NCCCN2CCOCC2)=C(Nc2ccccc2)C(=O)c2ccccc21`, the AC50 is 4.03 µM.
With `O=C(NC1=C(c2ccccc2)C(=O)c2ccccc2C1=O)c1ccco1` the figure was 8.11 µM; with `COc1cccc(C2=C(NC(=O)c3ccccc3)C(=O)c3ccccc3C2=O)c1`, 13.9 µM.
With `C=CCNC1=C(NCCN(CC)CC)C(=O)c2ccccc2C1=O` the figure was 1.75 µM.
Then `C=CCNC1=C(N(C)C(C)=O)C(=O)c2ccccc2C1=O`, with 0.107 µM; and `COc1ccc(C2=C(NC(=O)c3ccc(OC)cc3-c3cccc(OC)c3)C(=O)c3ccccc3C2=O)cc1`, with > 70 µM (inactive); and `C=CCNC1=C(NC(=O)c2ccccc2)C(=O)c2ccccc2C1=O`, with 11.7 µM.
With `COc1ccc(C(=O)NC2=C(c3ccccc3)C(=O)c3ccccc3C2=O)cc1`, the AC50 is 10.9 µM.
With `O=C(NC1=C(N2CCOCC2)C(=O)c2ccccc2C1=O)c1ccc(Br)cc1` the figure was 11.3 µM.
Then `Cc1ccc(C(=O)NC2=C(c3ccc(OC(F)(F)F)cc3)C(=O)c3ccccc3C2=O)o1`, with 15.4 µM; and `CCN1CCN(C2=C(NC(=O)c3ccc(Br)cc3)C(=O)c3ccccc3C2=O)CC1`, with 0.566 µM; and `C[C@@H](NC1=C(Nc2ccccc2)C(=O)c2ccccc2C1=O)c1ccccc1`, with 9.76 µM.
Take `O=C1C(NS(=O)(=O)c2ccc(Br)s2)=C(N2CCSCC2)C(=O)c2ccccc21`: the concentration at half-maximal activity (AC50) was 20.5 µM.
For the compound `CN1CCN(C2=C(Nc3ccccc3)C(=O)c3ccccc3C2=O)CC1`, the AC50 was 4.78 µM.
With `COc1ccc(C2=C(NC(=O)c3ccccc3Cl)C(=O)c3ccccc3C2=O)cc1` the figure was 6.21 µM.
Turning to `COc1ccc(C2=C(NC(=O)c3cccc(Cl)c3)C(=O)c3ccccc3C2=O)cc1`, the AC50 is 19.9 µM.
With `CCN(CC)CCCCNC1=C(Nc2ccccc2)C(=O)c2ccccc2C1=O` the figure was 2.87 µM; with `O=C(NC1=C(N2CCSCC2)C(=O)c2ccccc2C1=O)c1ccc(Br)cc1`, 8.75 µM; with `CN1CCN(C2=C(NS(=O)(=O)c3ccccc3)C(=O)c3ccccc3C2=O)CC1`, 0.614 µM.
Then `NC1=C(c2ccc(OC(F)(F)F)cc2)C(=O)c2ccccc2C1=O`, with 16.3 µM; and `NC1=C(c2ccccc2)C(=O)c2ccccc2C1=O`, with 7.61 µM.
Take `CC(=O)NC1=C(c2ccc(Cl)cc2)C(=O)c2ccccc2C1=O`: the AC50 was 5.17 µM.
With `O=C1C(NS(=O)(=O)c2ccc(Br)cc2)=C(N2CCN(c3ccccc3)CC2)C(=O)c2ccccc21` the figure was 17.1 µM; with `C=CCNC1=C(NS(=O)(=O)c2ccc(Br)cc2)C(=O)c2ccccc2C1=O`, 7.27 µM; with `O=C(NC1=C(c2ccccc2)C(=O)c2ccccc2C1=O)c1ccc(Br)cc1`, 12.3 µM.
With `Cc1ccc(C(=O)NC2=C(c3ccccc3)C(=O)c3ccccc3C2=O)o1` the figure was 4.8 µM; with `C=CCNC1=C(NCCCN(CC)CC)C(=O)c2ccccc2C1=O`, 3.12 µM.
With `O=C1C(NS(=O)(=O)c2ccc(Br)s2)=C(N2CCCCC2)C(=O)c2ccccc21` the figure was 19.3 µM; with `CCN1c2ccccc2NC2N=C(OC)C(c3ccccc3)C21` (configuration not stated), 2.5 µM; with `O=C(NC1=C(c2ccc(OC(F)(F)F)cc2)C(=O)c2ccccc2C1=O)c1ccccc1F`, 17.1 µM.
Regarding `CCN1CCN(C2=C(NC(=O)c3ccccc3)C(=O)c3ccccc3C2=O)CC1`, the AC50 was 0.582 µM.
Then `O=C1C(NS(=O)(=O)c2ccccc2)=C(N2CCOCC2)C(=O)c2ccccc21`, with 18.5 µM.
Take `CCN1CCN(C2=C(NS(=O)(=O)c3cccs3)C(=O)c3ccccc3C2=O)CC1`: the AC50 is 1.73 µM.
Then `O=C1C(NS(=O)(=O)c2ccc(Br)cc2)=C(N2CCCCC2)C(=O)c2ccccc21`, with 14.2 µM.
In the case of `O=C1C(NS(=O)(=O)c2ccc(Br)cc2)=C(N2CCOCC2)C(=O)c2ccccc21`, the AC50 is 6.87 µM.
Then `O=C(NC1=C(Cl)C(=O)c2ccccc2C1=O)c1ccccc1`, with 0.854 µM.
With `O=C1C(NS(=O)(=O)c2cccs2)=C(N2CCCCC2)C(=O)c2ccccc21` the figure was 21.7 µM.
With `O=C1C(Nc2ccccc2)=C(NS(=O)(=O)c2ccccc2[N+](=O)[O-])C(=O)c2ccccc21` the figure was 29 µM; with `C=CCNC1=C(Cl)C(=O)c2ccccc2C1=O`, 1.67 µM and 2.18 µM.
Turning to `NC1=C(NC(=O)c2ccccc2)C(=O)c2ccccc2C1=O`, the AC50 is 4.37 µM.
With `O=C1C(Nc2ccccc2)=C(N2CCSCC2)C(=O)c2ccccc21` the figure was 7.75 µM; with `CN1CCN(C2=C(NS(=O)(=O)c3ccc(Br)s3)C(=O)c3ccccc3C2=O)CC1`, 2.57 µM.
Then `COc1ccc(C(=O)NC2=C(c3ccc(OC(F)(F)F)cc3)C(=O)c3ccccc3C2=O)cc1`, with 35.5 µM; and `CCN1CCN(C2=C(NS(=O)(=O)c3ccc(Br)s3)C(=O)c3ccccc3C2=O)CC1`, with 4.1 µM; and `O=C1C(NS(=O)(=O)c2ccccc2)=C(N2CCCCC2)C(=O)c2ccccc21`, with 28.3 µM.
On to `CN1CCN(C2=C(NS(=O)(=O)c3cccs3)C(=O)c3ccccc3C2=O)CC1`, for which the AC50 was 2.06 µM.
Consider `O=C1C(NS(=O)(=O)c2ccc(Br)cc2)=C(c2ccccc2)C(=O)c2ccccc21`, for which the AC50 is 24 µM.
With `O=C1C(NS(=O)(=O)c2cccs2)=C(N2CCOCC2)C(=O)c2ccccc21` the figure was 9.86 µM; with `CC(=O)N(C)C1=C(N2CCCCC2)C(=O)c2ccccc2C1=O`, 0.7 µM; with `CC(=O)NC1=C(c2ccc3c(c2)oc2ccccc23)C(=O)c2ccccc2C1=O`, 1.59 µM.
With `C=CCNC1=C(N2CCCCC2)C(=O)c2ccccc2C1=O` the figure was 0.538 µM; with `C=CCNC1=C(N2CCN(CC)CC2)C(=O)c2ccccc2C1=O`, 4.12 µM; with `CC(=O)NC1=C(c2ccc(Oc3ccccc3)cc2)C(=O)c2ccccc2C1=O`, 14.8 µM.
With `COc1ccc(C2=C(N)C(=O)c3ccccc3C2=O)cc1` the figure was 25.1 µM.
As to `CCN1CCN(C2=C(NS(=O)(=O)c3ccc(Br)cc3)C(=O)c3ccccc3C2=O)CC1`, the AC50 is 4.06 µM.
With `CCN(CC)CCCNC1=C(N(C)C(C)=O)C(=O)c2ccccc2C1=O` the figure was 0.188 µM; with `CC1CCN(CC(CS(=O)(=O)c2ccc([N+](=O)[O-])cc2)N2CCC(C)CC2)CC1` (configuration not stated), 4.72 µM.
As to `C=CCNC1=C(Nc2ccccc2)C(=O)c2ccccc2C1=O`, the AC50 is 12.4 µM.
With `O=C(NC1=C(c2ccc(OC(F)(F)F)cc2)C(=O)c2ccccc2C1=O)c1ccc(Br)cc1` the figure was 20.5 µM.
Then `O=C1C(NS(=O)(=O)c2ccc(Br)s2)=C(N2CCOCC2)C(=O)c2ccccc21`, with 19.9 µM; and `CCN(CC)CCNC1=C(Nc2ccccc2)C(=O)c2ccccc2C1=O`, with 1.66 µM.
With `CCN(CC)CCCNC1=C(Nc2ccccc2)C(=O)c2ccccc2C1=O` the figure was 2.38 µM; with `O=C(NC1=C(N2CCCCC2)C(=O)c2ccccc2C1=O)c1ccccc1`, 25.6 µM; with `COc1ccc(C2=C(NC(=O)c3cccc(OC)c3)C(=O)c3ccccc3C2=O)cc1`, 11.4 µM.
On to `COc1ccc(S(=O)(=O)N(C(C)=O)c2ccc(OC(C)=O)c3ccccc23)cc1[N+](=O)[O-]`, for which the AC50 was 6.67 µM.
Then `CN1CCN(C2=C(NC(=O)c3ccc(Br)cc3)C(=O)c3ccccc3C2=O)CC1`, with 0.921 µM; and `O=C1C(Nc2ccccc2)=C(N2CCN(c3ccccc3)CC2)C(=O)c2ccccc21`, with 8.06 µM; and `O=C(NC1=C(N2CCCCC2)C(=O)c2ccccc2C1=O)c1ccc(Br)cc1`, with 36.2 µM.
With `CCN1CCN(C2=C(N(C)C(C)=O)C(=O)c3ccccc3C2=O)CC1` the figure was 0.367 µM; with `O=C(NC1=C(c2ccc(Oc3ccccc3)cc2)C(=O)c2ccccc2C1=O)c1ccccc1`, > 70 µM (inactive); with `O=C(NC1=C(c2ccc(OC(F)(F)F)cc2)C(=O)c2ccccc2C1=O)c1ccco1`, 21 µM.
On to `CCN1CCN(C2=C(Nc3ccccc3)C(=O)c3ccccc3C2=O)CC1`, for which the AC50 was 0.689 µM.
Then `O=C1C(NS(=O)(=O)c2ccc(Br)cc2)=C(N2CCSCC2)C(=O)c2ccccc21`, with 9.91 µM.
